Assay outcomes deposited in PubChem by several laboratories.
KCNK3 inh = human KCNK3 channel inhibition, primary screen. 0.84% of 340,000 active. CHO-KCNK3 thallium flux, FluxOR fluorescence; hits give low values. B-score at 10 µM. O14649;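 active = B-score under library mean minus 4 SD, starting fluorescence ratio at most library mean plus 5 SD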;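 also: more negative B-score means stronger inhibition of thallium flux through KCNK3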
KCNQ1 block = blocks the human KCNQ1 potassium channel. B-score at 10 µM. P51787. CHO-K1 KCNQ1, FluxOR thallium flux fluorescence; hits give high values. AID 2642. 1.3% of 310,000 active;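 active = compounds whose thallium flux B-score, printed positive for inhibition, exceeds three library SD while starting fluorescence stays within three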;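 also: channel opened by potassium depolarization with thallium stimulus after 20 min compound exposure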
Cl transport mod = modulates chloride dependent transport by human KCC2; Q9H2X9; KCC2 cells, thallium flux FluoZin-2 fluorescence; B-score of Tl+ flux slope (higher = more flux/activation; lower = inhibition) at 10 µM; 2.2% of 190,000 active; AID 1456;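 active = thallium flux slope and its plate-corrected score both differing from the plate sample mean at a set confidence after two filtering rounds, in either direction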;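 also: slope of fluorescence scaled to starting intensity during 10 to 20 s after thallium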
hERG rescue = hERG (human) protection from proarrhythmic block; CHO-hERG, FluxOR thallium flux, dofetilide IC70 present; 0.51% of 310,000 active; activation (rescue from dofetilide block), less the hit threshold, % at 10 µM; Q12809; AID 1511;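 active = activation above the mean of controls blocked by dofetilide plus 5 SD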;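 also: thallium influx through hERG after potassium depolarization seen as dye fluorescence rise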
KCNK9 inh = blocks the human KCNK9 two-pore domain potassium channel. Q9NPC2. HEK293 KCNK9, FluxOR thallium flux fluorescence; hits give low values. B-score at 10 µM. 1.2% of 310,000 active;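 active = ratio B-score over 3 SD below the library mean, with starting fluorescence within 5 SD of its mean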;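 also: negative B-score means less thallium flux so channel inhibition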
Target sequence (Q9NPC2 whole entry, looked up, the tested form may be a part): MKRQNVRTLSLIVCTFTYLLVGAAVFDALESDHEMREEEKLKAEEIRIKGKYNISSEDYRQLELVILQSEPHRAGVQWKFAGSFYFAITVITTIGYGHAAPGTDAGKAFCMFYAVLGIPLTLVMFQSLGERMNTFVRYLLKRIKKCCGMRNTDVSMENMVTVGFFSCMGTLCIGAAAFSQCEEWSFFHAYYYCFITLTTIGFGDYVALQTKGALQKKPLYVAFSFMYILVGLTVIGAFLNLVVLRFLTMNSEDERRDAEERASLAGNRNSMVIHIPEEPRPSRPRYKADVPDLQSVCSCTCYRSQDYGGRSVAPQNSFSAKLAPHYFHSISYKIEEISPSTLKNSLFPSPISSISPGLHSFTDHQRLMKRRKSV
KCNQ1 pot = potentiates or activates the human KCNQ1 potassium channel; AID 2648; CHO-K1 KCNQ1, thallium flux FluxOR fluorescence; hits give high values; P51787; B-score at 10 µM; 0.35% of 310,000 active;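 active = fluorescence ratio B-score, a plate-corrected score, at least three library SD, with initial intensity B-score within 5 SD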
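Assay system: CHO-K1 cells stably expressing KCNQ1; Medium: assay buffer with matched DMSO; Also added: K+/Tl+ depolarizing stimulus; Dosing: single dose; Timing: dye 90 min, compound 20 min, room temperature; Measured by: kinetic FluxOR thallium fluorescence, 10-s 1-Hz baseline, 110-s post-stimulus read; Read-out: peak-minus-minimum fluorescence over initial fluorescence, negative-control normalized, B-scored.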
Hits are given with their value; n = inactive; x = no result given. Shown are actives, neighbours in structure and some others; about 4.1% of the full set was active somewhere.

SMILES	KCNK3 inh	KCNQ1 block	Cl transport mod	hERG rescue	KCNK9 inh	KCNQ1 pot
Cc1nc(NC(=O)COC(=O)CCc2nc3ccccc3s2)c(Cl)cc1Cl	n	n	n	n	n	n
CCOC(=O)c1c(CN(C)C)n(-c2ccc(C)cc2)c2cc(Br)c(O)cc12	n	n	n	n	n	n
COc1cccc(-c2nnc(Nc3nc4c(F)cccc4s3)o2)c1	n	n	39	40	n	35
CCOC(=O)C1=C(C)N=c2s/c(=C/c3ccc(OCC(=O)O)cc3)c(=O)n2C1c1ccc(OC)cc1OC (stereo not given)	n	6	x	n	n	n
Cc1ccc(-c2nc3ccccc3c(=O)n2O)cc1	n	n	x	7.7	n	n
COC(=O)c1nn(C23CC4CC(CC(C4)C2)C3)c2c1C(=O)N(c1ccc(Br)cc1)C2=O	n	6	n	n	n	n
COc1ccc(Cl)cc1NC(=O)COC(C)=O	n	n	n	n	n	n
CCOC(=O)c1nn(-c2ccc(Cl)cc2Cl)c(=N)c(C#N)c1C	x	6	n	n	n	n
c1ccc(N2CCN(c3nc(-c4cccs4)nc4ccccc34)CC2)cc1	n	n	n	n	-14.1	n
O=C(Nc1cccc(C(F)(F)F)c1)c1cncs1	n	n	x	n	n	n
CC(C)n1ncc2c(C(=O)NCCOc3ccccc3F)cc(C3CC3)nc21	n	x	x	x	x	x
CCOCCc1c(O)nc(SC)[nH]c1=O	n	n	n	n	n	8
COc1ccc(CN2CCC(n3nccc3NC(=O)CCOc3ccccc3)CC2)cc1C	n	n	x	n	n	n
O=C(Nc1ccc(F)cc1)c1ccc(C(=O)N2CCCC(O)C2)cc1 (stereo not given)	n	x	x	x	x	x
COc1cccc(CN(C)Cc2cc(=O)oc3cc(O)c(Cl)cc23)c1	n	n	x	n	n	n
COc1ccccc1-c1nnc(Nc2nc3c(OC)cccc3s2)o1	n	n	4.1	n	n	n
CCc1cccc(CC)c1NC(=O)COC(=O)C1(c2ccc(Cl)cc2)CCCC1	n	n	n	n	-7.13	n
CC12CCC(C(=O)OC3CCCCC3)(OC1=O)C2(C)C (stereo not given)	n	n	x	5.8	n	n
Cc1nc(-c2ccc(S(=O)(=O)Nc3ccc(Br)cc3Cl)s2)cs1	n	n	n	n	n	n
CCOC(=O)c1ccc(NS(=O)(=O)c2c(C)[nH]c(C)c2C(=O)N2CCCCC2)cc1	n	n	x	n	n	n
CC(C)(C)n1nnnc1CN1CCN(C(c2ccccc2)c2ccccc2)CC1	-8.7	n	n	n	n	n
CC(=O)NC(c1ccccc1)c1nc2ccccc2[nH]1 (stereo not given)	-11	n	n	n	n	n
CCOC(=O)c1sc(N(Cc2ccccc2)C(=O)COC(=O)c2ccccc2O)nc1C	n	n	n	n	-6.74	n
COc1ccc(C(=O)NN/C(C)=C/C(=O)c2ccccc2)cc1	n	n	x	9.1	n	n
Cc1[nH]n(-c2ccc(Cl)cc2)c(=O)c1/C=N/c1nnc(-c2ccccc2)s1	n	n	45	87.5	n	9
SMILES	KCNK3 inh	KCNQ1 block	Cl transport mod	hERG rescue	KCNK9 inh	KCNQ1 pot
CCn1nc(C(=O)OCC(=O)N2CCc3ccccc32)c2ccccc2c1=O	n	n	-3.4	n	n	n
Cc1ccccc1Cn1ccc(NC(=O)c2cnn3c(C(F)(F)F)cc(-c4ccco4)nc23)n1	n	n	x	n	-7.57	n
CCOC(=O)C1=C(C)N(c2ccc(OC)cc2)C(=O)/C1=C\c1ccc(O)c(OCC)c1	n	6	n	n	n	n
CC(=O)c1c(C)nc2ccc([N+](=O)[O-])cc2c1-c1ccccc1	n	n	x	n	n	n
Cc1ccc(NC(=O)CS(=O)CC(=O)NC23CC4CC(CC(C4)C2)C3)cc1 (stereo not given)	n	n	x	n	n	n
Cc1cccc(NC(=O)Cn2cnc(S(=O)(=O)N3CCCC3)c2)c1C	n	n	x	n	n	n
CCOC(=O)Cc1csc(NC(=O)c2ccc(OC)c(OC)c2)n1	n	n	n	n	n	n
O=C(CNC(=O)C1CC1)Nc1ccc(F)c(F)c1F	n	x	x	x	x	x
CC(=O)N/N=C/c1cc(C(C)C)cc(/C=N/NC(C)=O)c1O	n	n	5.71	n	n	n
COc1ccc(OC)c(CCNC(=O)Cn2sc3nc(C)cc(C)c3c2=O)c1	x	6	n	n	n	n
CCS(=O)(=O)c1ccc(O)c(NC(=O)Nc2ccc(C(C)(C)C)cc2)c1	n	n	n	n	n	n
COc1ccc(-c2nc3ccccc3c(=O)n2CCCN2CCOCC2)cc1	n	n	n	n	n	n
CC(C)c1ccc(NC(=S)N(C)CCc2ccccn2)cc1	n	n	n	29	n	n
Cc1ccc(C(=O)CC(=O)COc2ccc(Cl)cc2C)cc1	n	n	17.1	n	n	7
O=C(Cc1cccc(NC(=O)C2CCCN(C(=O)CCc3ccccc3)C2)c1)Nc1cccc(C(=O)N2CCCC2)c1 (stereo not given)	n	x	x	x	x	x
Cc1ccc(NC(=O)CSCC(=O)NCCc2ccccc2)cc1	n	n	x	n	n	n
COc1ccccc1CNC(=O)CN1C(=O)NC2(CCCC2)C1=O	n	x	x	x	x	x
COc1cc(/C=C2\C(=O)N(C)C(=S)N2C)ccc1O	n	n	n	n	n	15
CC1CCCCN1CC(=O)Nc1ccc2c(c1)OCO2 (stereo not given)	n	x	x	x	x	x
CC1Nc2ncnc(N3CCN(c4ccccc4)CC3)c2N(Cc2ccc(Cl)cc2)C1=O (stereo not given)	n	n	x	n	n	n
O=C(NCCN1CCOCC1)c1ccc(NS(=O)(=O)c2ccccc2)cc1	n	n	x	n	n	n
COc1ccc(NC(=S)NNC(=O)C2CC2c2ccc(C)cc2)cc1 (stereo not given)	n	n	n	n	n	n
Cc1cc(C)c(S(=O)(=O)N2CCN(c3ccc([N+](=O)[O-])c(NCc4ccco4)c3)CC2)c(C)c1	n	n	x	4.7	n	n
CCN(CC)CCCN1C(=O)c2oc3ccccc3c(=O)c2C1c1cccs1 (stereo not given)	x	n	x	25.8	n	15
C=CCn1c(O)c(N=NC(=O)OC(C)(C)C)c2ccccc21	n	n	17.4	n	n	n
SMILES	KCNK3 inh	KCNQ1 block	Cl transport mod	hERG rescue	KCNK9 inh	KCNQ1 pot
Cc1cc(C)nc(Sc2ncnc3sc4c(c23)CCC4)n1	n	n	7.63	n	n	n
O=C(CCN1CCc2ccccc2C(c2ccccc2)C1)c1ccc2c(c1)OCCO2 (stereo not given)	n	11	n	n	n	n
CC(C)Cn1c(SCC(=O)N2CCCc3ccccc32)nc2ccccc2c1=O	x	6	x	n	n	n
COc1ccc(/C=N\N2CCN(Cc3ccccc3Cl)CC2)cc1	n	n	x	n	n	n
CC(=O)c1ccc(S(=O)(=O)N2CCN(C(=O)c3ccc(COc4ccccc4)o3)CC2)cc1	n	x	x	x	x	x
O=C(C1CC1)N1CCc2cc(S(=O)(=O)NCCCN3CCCCC3)ccc21	n	n	x	n	n	n
